# Experimental data of several laboratories.
# Each line is one published result; the experiments were not run side by side.
# ADORA2B: Adenosine receptor A2b (ADORA2B, Homo sapiens, UniProt P29275)
# PKN3: Serine/threonine-protein kinase N3 (PKN3, Homo sapiens, UniProt Q6P5Z2)
# CFTR: Cystic fibrosis transmembrane conductance regulator (CFTR, Homo sapiens, UniProt P13569)
SMILES,target,assay,conditions,inhibition [%]
CN(C)C1CCN(CC#Cc2nn(C3CCCC3)c3nc(NCc4ccccc4)ncc23)C1 (stereo not drawn),"Dual specificity protein kinase CLK2 (CLK2, Homo sapiens, UniProt P49760)","enzyme activity, inhibitor, FRET",10 µM,33
CCN(c1cc(C#CCN2CCOCC2)cc(C(=O)NCc2c(C)cc(C)[nH]c2=O)c1C)[C@H]1CC[C@H](N(C)CCOC)CC1,"Histone-lysine N-methyltransferase, H3 lysine-79 specific (DOT1L, Homo sapiens, UniProt Q8TEK3)","enzyme activity, inhibitor",1 µM,1
CC(=O)c1nn(CC(=O)N2C[C@H](F)C[C@H]2C(=O)Nc2cccc(Br)n2)c2ccc(-c3cnc(C)nc3)cc12,"Chymase (CMA1, Homo sapiens, UniProt P23946)","enzyme activity, inhibitor",10 µM,-1.2
CC(C)CN1CCCn2c1nc1c2c(=O)n(C)c(=O)n1C,ADORA2B,"ligand displacement, radioligand","10 µM, cell membranes",5
Cn1cncc1C1=CN(c2ncnc3[nH]cnc23)CCS1,PKN3,"enzyme activity, inhibitor, radiometric",50 nM,18.6
CC(C)(NC(=O)OC1CCCCC1)c1csc(-c2ccc(F)cc2)n1,"N-terminal Xaa-Pro-Lys N-methyltransferase 1 (Homo sapiens, UniProt Q9BV86)","enzyme activity, inhibitor, fluorescence",100 µM,< 50
O=C(NN=Cc1cc(Br)c(O)c(Br)c1)C(=O)Nc1ccc2ccccc2c1,CFTR,"ion current, inhibitor",50 µM,80
C=CCN1CCCn2c1nc1c2c(=O)n(C)c(=O)n1C,ADORA2B,"ligand displacement, radioligand","10 µM, cell membranes",6
COc1cc(NC(C)=O)c(Cl)cc1C(=O)Nc1nccs1,ADORA2B,cell-free assay,10 µM,-34.6
Cn1cnc(Br)c1C1=CN(c2ncnc3[nH]cnc23)CCS1,PKN3,"enzyme activity, inhibitor, radiometric",50 nM,29.2
CC(Nc1ccc2ccccc2c1)C(=O)NN=Cc1cc(Br)c(O)c(Br)c1O (stereo not drawn),CFTR,"ion current, inhibitor",50 µM,91
CCCCCN1CCCn2c1nc1c2c(=O)n(C)c(=O)n1C,ADORA2B,"ligand displacement, radioligand","10 µM, cell membranes",-3
Cc1ccc(NCC(=O)NN=Cc2cc(Br)c(O)c(Br)c2O)cc1,CFTR,"ion current, inhibitor",50 µM,79
C#CCN1CCCn2c1nc1c2c(=O)n(C)c(=O)n1C,ADORA2B,"ligand displacement, radioligand","10 µM, cell membranes",29
CC(Nc1ccc2ccccc2c1)C(=O)NN=Cc1cc(Br)c(O)c(Br)c1 (stereo not drawn),CFTR,"ion current, inhibitor",50 µM,80
CC(C)CC(C)N1CCCn2c1nc1c2c(=O)n(C)c(=O)n1C (stereo not drawn),ADORA2B,"ligand displacement, radioligand","10 µM, cell membranes",1
O=C(CNc1cccc2ccccc12)NN=Cc1cc(Br)c(O)c(Br)c1,CFTR,"ion current, inhibitor",50 µM,87
O=C(c1ccc(F)cc1)N(Cc1ccccc1)C1CCCCC1,"Muscarinic acetylcholine receptor M1 (CHRM1, Homo sapiens, UniProt P11229)",cell-free assay,10 µM,-1
CCC(C)N1CCCn2c1nc1c2c(=O)n(C)c(=O)n1C (stereo not drawn),ADORA2B,"ligand displacement, radioligand","10 µM, cell membranes",-9
Oc1ncnc2[nH]ncc12,"Xanthine dehydrogenase/oxidase (XDH, Homo sapiens, UniProt P47989)","enzyme activity, inhibitor, absorbance",500 µM,100
CCN(CC)c1ccc(C2Nc3ccc(C(=O)c4ccccc4)cc3NC3=C2C(=O)CC(C)(C)C3)cc1 (stereo not drawn),"Beta-3 adrenergic receptor (ADRB3, Homo sapiens, UniProt P13945)","ligand displacement, radioligand",10 µM,0
CCN1CCCn2c1nc1c2c(=O)n(C)c(=O)n1C,ADORA2B,"ligand displacement, radioligand","10 µM, cell membranes",12
O=C(CNc1cccc2ccccc12)NN=Cc1cc(Br)c(O)c(Br)c1O,CFTR,"ion current, inhibitor",50 µM,86
O=C(c1ccc(Cl)cc1)N(Cc1ccccc1)C1CCCCC1,ADORA2B,cell-free assay,10 µM,-5.4
